The text below walks through data of ChEMBL document CHEMBL1136965, “Inhibition of dynamin mediated endocytosis by the dynoles--synthesis and functional activity of a family of indoles” (J Med Chem, 2009).

Active and inactive are the calls of the source. The rule behind the calls is not given here.

A short description of series [1]: Inhibition of sheep brain dynamin 1 GTPase activity by malachite green GTPase assay. Details: species or system Ovis aries. The gist of the method: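 Buffer: 5 mM Tris pH 7.4, 10 mM NaCl, 2 mM Mg2+, 0.05% Tween 80, leupeptin, PMSF. GTP 0.3 mM, 30 min at 37 °C. Stopped with EDTA, malachite green added, A650 read against a phosphate standard. IC50 is the mean of at least three experiments in duplicate.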

For series [2], the species on record is Ovis aries. Kind of series: Inhibition of sheep brain dynamin 1 GTPase activity at 300 uM by malachite green GTPase assay.
The target in series [3] is T1, Dynamin-2 (Homo sapiens) (UniProt P50570).
T1 sequence (whole entry): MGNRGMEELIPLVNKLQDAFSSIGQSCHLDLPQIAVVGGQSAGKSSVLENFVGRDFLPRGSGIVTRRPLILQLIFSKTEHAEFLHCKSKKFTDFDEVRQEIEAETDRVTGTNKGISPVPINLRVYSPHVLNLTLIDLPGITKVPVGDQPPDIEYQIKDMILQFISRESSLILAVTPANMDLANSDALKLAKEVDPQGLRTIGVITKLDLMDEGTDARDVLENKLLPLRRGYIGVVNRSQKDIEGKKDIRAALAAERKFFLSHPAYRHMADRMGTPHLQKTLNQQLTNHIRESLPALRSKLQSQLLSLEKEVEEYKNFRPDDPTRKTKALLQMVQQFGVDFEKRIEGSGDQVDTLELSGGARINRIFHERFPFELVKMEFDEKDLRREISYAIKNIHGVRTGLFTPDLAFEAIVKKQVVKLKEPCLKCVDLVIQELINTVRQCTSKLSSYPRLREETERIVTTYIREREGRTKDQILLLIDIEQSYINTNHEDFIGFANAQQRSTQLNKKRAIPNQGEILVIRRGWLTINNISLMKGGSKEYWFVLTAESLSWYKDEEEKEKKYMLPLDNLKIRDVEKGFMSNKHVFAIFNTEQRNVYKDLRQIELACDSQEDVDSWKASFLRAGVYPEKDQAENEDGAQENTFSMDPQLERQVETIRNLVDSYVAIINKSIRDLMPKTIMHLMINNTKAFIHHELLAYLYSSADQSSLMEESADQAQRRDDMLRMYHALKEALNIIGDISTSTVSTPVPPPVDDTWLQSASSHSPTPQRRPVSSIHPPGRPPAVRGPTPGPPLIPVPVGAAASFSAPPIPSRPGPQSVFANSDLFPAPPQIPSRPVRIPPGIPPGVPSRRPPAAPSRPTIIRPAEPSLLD
Kind of series: Inhibition of dynamin 2-mediated endocytosis internalization of Texas red-transferrin in human U2OS cells at 30 uM pretreated for 30 mins. Type of series: cell-based. The gist of the method: (§1)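 U2OS cells in DMEM/10% FCS on fibronectin-coated wells, serum-starved overnight (16 h). Preincubated 30 min with drug or vehicle, then Tf-Texas Red 4 µg/mL for 8 min at 37 °C. Ice-cold acid wash (0.2 M acetic acid/0.5 M NaCl, pH 2.8) strips surface Tf. Cells fixed in 4% PFA and DAPI-stained, and internalized Tf-TxR imaged by fluorescence microscopy. Final DMSO at most 1%.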

For series [4], the target named is T1, Dynamin-2 (Homo sapiens). Kind of series: Inhibition of dynamin 2-mediated endocytosis internalization of Texas red-transferrin in human U2OS cells at 100 uM pretreated for 30 mins. The class given is cell-based. The gist of the method: as §1
A further series has as its system U2OS. Kind of series: Toxicity against human U2OS cells assessed as effect on cell morphology after 30 mins. Type of series: cell-based. The conditions noted are these: 0.5 h.
The nature of series [5]: Toxicity against human fibroblasts assessed as cell viability at 10 uM by trypan blue exclusion method. Type of series: cell-based, Fibroblast. The conditions noted are these: read-out: Activity. The gist of the method: (§2)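 Cells seeded at 1 × 10⁵ per 10 cm dish. From 24 h after seeding, exposed continuously for 7 days to drug (10 µM) or 0.5% DMSO vehicle. Floating and adherent cells collected, and viability scored by Trypan Blue exclusion on an automated analyzer. Cell lines: hTert breast stromal fibroblasts, two primary skin fibroblast lines, a primary myoblast line, NIH3T3.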

Series [6] can be described thus: Toxicity against mouse NIH/3T3 cells assessed as cell viability at 10 uM by trypan blue exclusion method. The settings on record: read-out: Activity. Type of series: cell-based, NIH3T3. The gist of the method: as §2
The species named for series [7] is Ovis aries. The series can be described thus: Uncompetitive inhibition of sheep brain dynamin 1 GTPase activity using variable GTP level by kinetic assay. Type of series: tissue-based. The method, boiled down:
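Malachite green Pi release assay with PS-stimulated sheep brain dynamin I (20 nM) at 37 °C for 30 min, with GTP substrate varied in the presence of inhibitor. Vmax and Km were obtained by nonlinear Michaelis–Menten fitting, then the data were replotted as Lineweaver–Burk to assign the inhibition mode.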

Regarding `Cc1c(/C=C(\C#N)C(=O)NCc2ccccc2)c2ccccc2n1CCCN(C)C`, in series [1], 201 µM corresponded to half-maximal inhibition (IC50).
Still for that read-out and setting: the result for `CN(C)CCCn1cc(C2=C(c3c[nH]c4ccccc34)C(=O)NC2=O)c2ccccc21` [GF-109203] reads 100 µM; that for `COc1ccc(CNC(=O)/C(C#N)=C/c2c(C)n(CCN(C)C)c3ccccc23)cc1`, 254 µM; that for `Cc1c(/C=C(\C#N)C(=O)NC2CCCCC2)c2ccccc2n1CCN(C)C`, 300 µM.
Turning to `CCCCCCCCCCCCCCNC(=O)/C(C#N)=C/c1c(C)n(CCCN(C)C)c2ccccc12`, the IC50 in series [1] worked out at 52 µM.
The same measure, in the same setting: the result for `Cc1c(/C=C(\C#N)C(=O)NC2CCCCC2)c2ccccc2n1CCCN(C)C` reads 300 µM.
Consider `CCCCNC(=O)/C(C#N)=C/c1c(C)n(CCCN(C)C)c2ccccc12`, for which the inhibition entry in the series listed under Ovis aries [2] is “inactive”.
For `CCCCCCCCNC(=O)/C(C#N)=C/c1cn(CCCN(C)C)c2ccccc12`, in series [1], it took 1.3 µM to reach half-maximal inhibition (IC50). For the same molecule, the outcome on Dynamin-2 (Homo sapiens) [3] and on Dynamin-2 (Homo sapiens) [4] was Active. The Activity result in the series on U2OS is recorded as “Non-toxic”. Moreover, the viability at 10 µM in series [5] and in series [6] was greater than 98% throughout.
As for `CN(C)CCCn1cc(CCC(=O)O)c2ccccc21`, it took 143 µM to reach half-maximal inhibition in series [1] (IC50).
Molecule `CCCCCCNC(=O)/C(C#N)=C/c1c(C)n(CCCN(C)C)c2ccccc12` had a 50% inhibitory concentration (IC50) in series [1] of 6.62 µM. For the same molecule, the result on Dynamin-2 (Homo sapiens) [4] was Active. In the series on U2OS, the Activity result is reported as “Non-toxic”.
On to `CCNC(=O)/C(C#N)=C/c1c(C)[nH]c2ccccc12`, for which the inhibition entry in the series filed under Ovis aries [2] was “inactive”.
Still for that read-out and setting: the result for `CCCNC(=O)/C(C#N)=C/c1c(C)n(CCCN(C)C)c2ccccc12` reads “inactive”.
In the case of `CCCCCCCCCCCCNC(=O)/C(C#N)=C/c1c(C)n(CCN(C)C)c2ccccc12`, in series [1], the 50% inhibitory concentration (IC50) is 32 µM.
For the molecule `CCCCCCCCNC(=O)/C(C#N)=C/c1c(C)[nH]c2ccccc12`, the inhibition result in the series filed under Ovis aries [2] was “inactive”.
Molecule `CN1CCCC1CCn1cc(C2=C(c3c[nH]c4ccccc34)C(=O)NC2=O)c2ccccc21` (centres undefined) had a 50% inhibitory concentration (IC50) in series [1] of 100 µM.
Still for that read-out and setting: next, `CCCCCCNC(=O)/C(C#N)=C/c1c(C)n(CCN(C)C)c2ccccc12`: 7.69 µM.
As for `CCCNC(=O)/C(C#N)=C/c1c(C)n(CCN(C)C)c2ccccc12`, the inhibition entry in the series listed under Ovis aries [2] is “inactive”.
Turning to `CCCCNC(=O)/C(C#N)=C/c1c(C)[nH]c2ccccc12`, in the series filed under Ovis aries [2], the inhibition result was “inactive”.
Still for that read-out and setting: the result for `Cc1c(C=O)c2ccccc2n1CCCN(C)C` reads “inactive”.
In the case of `CN(C)CCn1cc(CCC(=O)O)c2ccccc21`, half-maximal inhibition in series [1] (IC50) was put at 131 µM.
As for `CCCCCCCCNC(=O)/C(C#N)=C/c1c(C)n(CCCN(C)C)c2ccccc12`, the IC50 in series [1] was found to be 3.33 µM. In addition, the result at Dynamin-2 (Homo sapiens) [3], on Dynamin-2 (Homo sapiens) [4] and in the series filed under Ovis aries [7] was Active. Moreover, in the series with U2OS, the Activity entry is “Non-toxic”.
For the molecule `Cc1c(C=O)c2ccccc2n1CCN(C)C`, the inhibition result in the series listed under Ovis aries [2] was “inactive”.
Turning to `CN(C)CCCn1cc(CC(=O)O)c2ccccc21`, in the series listed under Ovis aries [2], the inhibition entry was “inactive”.
`Cc1cc2ccccc2n1CCCN(C)C`: the IC50 in series [1] was determined as 300 µM.
As to `CN(C)CCCn1ccc2ccccc21`, the IC50 in series [1] amounted to 300 µM.
Regarding `CCCCCCNC(=O)/C(C#N)=C/c1c(C)[nH]c2ccccc12`, in the series listed under Ovis aries [2], the inhibition result was “inactive”.
For `COc1ccc(CNC(=O)/C(C#N)=C/c2c(C)n(CCCN(C)C)c3ccccc23)cc1`, the IC50 in series [1] came to 222 µM.
Same read-out and setting: next, `CN(C)CCn1ccc2ccccc21`: 300 µM; `CCCCCCCCCCCCCCNC(=O)/C(C#N)=C/c1c(C)n(CCN(C)C)c2ccccc12`: 38 µM.
With `CCCNC(=O)/C(C#N)=C/c1c(C)[nH]c2ccccc12`, the inhibition entry in the series listed under Ovis aries [2] was “inactive”.
The same measure, in the same setting: the result for `CCCCCCCCCCNC(=O)/C(C#N)=C/c1c(C)[nH]c2ccccc12` reads “inactive”; that for `COc1ccc(CNC(=O)/C(C#N)=C/c2c(C)[nH]c3ccccc23)cc1`, “inactive”; that for `CN(C)CCn1cc(CC(=O)O)c2ccccc21`, “inactive”.
On the same count and under the same terms, the result for `CCNC(=O)/C(C#N)=C/c1c(C)n(CCCN(C)C)c2ccccc12` reads “inactive”.
On to `CCCCCCCCCCNC(=O)/C(C#N)=C/c1c(C)n(CCN(C)C)c2ccccc12`, for which, in series [1], the IC50 amounted to 10.1 µM. Also, at Dynamin-2 (Homo sapiens) [4], the outcome was Active. Also, in the series with U2OS, the Activity entry was “Non-toxic”.
Consider `CCNC(=O)/C(C#N)=C/c1c(C)n(CCN(C)C)c2ccccc12`, for which the inhibition result in the series filed under Ovis aries [2] is “inactive”.
Same read-out and setting: next, `Cc1[nH]c2ccccc2c1/C=C(\C#N)C(=O)NC1CCCCC1`: “inactive”.
Molecule `CCCCCCCCNC(=O)/C(C#N)=C/c1c(C)n(CCN(C)C)c2ccccc12` gave an IC50 in series [1] of 9.05 µM. The outcome on Dynamin-2 (Homo sapiens) [4] was Active. Also, the Activity result with U2OS is “Non-toxic”.
Regarding `CCCCCCCCCCCCNC(=O)/C(C#N)=C/c1c(C)[nH]c2ccccc12`, the inhibition result in the series listed under Ovis aries [2] was “inactive”.
In series [1], `Cc1c(/C=C(\C#N)C(=O)NCc2ccccc2)c2ccccc2n1CCN(C)C` yielded an IC50 of 196 µM.
The same measure, in the same setting: the result for `Cc1cc2ccccc2n1CCN(C)C` reads 300 µM.
With `CCCCNC(=O)/C(C#N)=C/c1c(C)n(CCN(C)C)c2ccccc12`, in series [1], the IC50 was 300 µM.
In the case of `Cc1[nH]c2ccccc2c1/C=C(\C#N)C(=O)NCc1ccccc1`, the inhibition result in the series listed under Ovis aries [2] was “inactive”.
The same measure, in the same setting: next, `CCCCCCCCCCCCCCNC(=O)/C(C#N)=C/c1c(C)[nH]c2ccccc12`: “inactive”.

As usually defined, the IC50 is the concentration at which inhibition is half-maximal. Higher therefore signals weaker potency.
